Consider 3 molecules from ChEMBL document CHEMBL1126202, “Dual-action penems and carbapenems” (J Med Chem, 1992).

Test [1] concerns Escherichia coli. In words: In vitro antibacterial activity against Escherichia coli TEM-1 (constitutive beta-lactamase producer). It counts as functional. The essentials: (§1)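 MIC was determined by agar dilution on Mueller-Hinton agar. Serial 2-fold aqueous dilutions were diluted 10-fold in agar to give final concentrations of 128 to 0.0156 μg/mL. Plates were inoculated by Steers replicator with overnight broth cultures diluted 100-fold.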

The subject of test [2] is Staphylococcus aureus. Put plainly: In vitro antibacterial activity against staphylococcus aureus smith. It counts as functional. In a few lines:
as §1

In test [3] the test system is Escherichia coli. In words: In vitro antibacterial activity against Escherichia coli 257. It counts as functional.
Test [4] relates to Bacteroides thetaiotaomicron. Put plainly: In vitro antibacterial activity against Bacteroides thetaiotaomicron 62B. It counts as functional. In a few lines:
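Anaerobic MICs were determined in microtiter plates in Schaedler's broth supplemented with coenzyme I and hemin. Incubation was under an oxygen-free hydrogen-carbon dioxide atmosphere.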

In another test the test system is Streptococcus pyogenes. Put plainly: In vitro antibacterial activity against Streptococcus pyogenes 4. It counts as functional. In a few lines:
(§2)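 Streptococcal MICs were determined by agar dilution on brain heart infusion agar supplemented with 20 units/mL bovine liver catalase. Final concentrations were 128 to 0.0156 μg/mL from 2-fold dilutions. Inocula were overnight broth cultures diluted 100-fold, applied by Steers replicator.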

Test [5] concerns Pseudomonas aeruginosa. In words: In vitro antibacterial activity against Pseudomonas aeruginosa 8780. It counts as functional. The essentials:
as §1

In test [6] the test system is Staphylococcus aureus. Put plainly: In vitro antibacterial activity against Staphylococcus aureus 67(methicillin resistant). It counts as functional. The essentials:
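MIC by agar dilution on Mueller-Hinton agar. Compounds were serially 2-fold diluted in water, final 128 to 0.0156 μg/mL in agar. Inoculum: overnight broth culture diluted 100-fold, applied with a Steers replicator.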

Test [7] concerns Bacteroides fragilis. In words: In vitro antibacterial activity against Bacteroides fragilis F117A. It counts as functional. The essentials:
(§3)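 MIC by broth dilution in microtiter plates, run in an oxygen-free hydrogen–carbon dioxide atmosphere. Medium: Schaedler's broth with coenzyme I and hemin added.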

Test [8] deals with Clostridioides difficile. In words: In vitro antibacterial activity against Clostridium difficile 701. It counts as functional.
In test [9] the target is T1, Peptidoglycan D,D-transpeptidase MrdA (Escherichia coli K-12) (UniProt P0AD65).
T1 sequence (whole entry): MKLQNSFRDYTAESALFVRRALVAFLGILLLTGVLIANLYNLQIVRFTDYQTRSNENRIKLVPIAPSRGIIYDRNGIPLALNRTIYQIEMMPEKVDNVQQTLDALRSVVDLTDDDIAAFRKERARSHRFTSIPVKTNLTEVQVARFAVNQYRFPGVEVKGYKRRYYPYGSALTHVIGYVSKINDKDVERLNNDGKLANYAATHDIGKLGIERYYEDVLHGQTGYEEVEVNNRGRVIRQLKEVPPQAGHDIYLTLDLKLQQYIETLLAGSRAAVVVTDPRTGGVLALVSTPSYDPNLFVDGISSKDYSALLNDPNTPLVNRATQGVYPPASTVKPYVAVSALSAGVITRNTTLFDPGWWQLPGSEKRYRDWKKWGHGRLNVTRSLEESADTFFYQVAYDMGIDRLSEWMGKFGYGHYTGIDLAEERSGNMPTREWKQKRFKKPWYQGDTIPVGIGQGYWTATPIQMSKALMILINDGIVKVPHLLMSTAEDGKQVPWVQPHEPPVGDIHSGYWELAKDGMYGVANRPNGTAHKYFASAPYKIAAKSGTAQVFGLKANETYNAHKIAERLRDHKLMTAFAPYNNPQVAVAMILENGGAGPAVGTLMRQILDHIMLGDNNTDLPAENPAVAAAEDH
Put plainly: Concentration inhibiting [14C]- Penicillin G binding to Escherichia coli UB1005 PBP2 (penicillin binding protein) 66 kDa. In a few lines:
(§4)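 Solubilized membranes from sonicated E. coli UB1005 were used as the PBP source. Inhibition of [14C]penicillin G binding to the PBPs was measured.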

The subject of a further test is Clostridium perfringens. In words: In vitro antibacterial activity against Clostridium perfringens 13424. It counts as functional. The essentials:
as §3

For another test, the system named is Proteus mirabilis. In words: In vitro antibacterial activity against Proteus mirabilis 90. It counts as functional. The essentials: (§5)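 Proteus MICs were determined by agar dilution on Mueller-Hinton agar containing 3% agar. Serial 2-fold dilutions gave final concentrations of 128 to 0.0156 μg/mL. Plates were replicator-inoculated with 100-fold-diluted overnight broth cultures.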

In test [10] the test system is Escherichia coli. In words: Concentration inhibiting [14C]- Penicillin G binding to Escherichia coli UB1005 PBP4 (penicillin binding protein) 49 kDa. It counts as functional. The essentials: as §4
The test system of test [11] is Pseudomonas aeruginosa. In words: In vitro antibacterial activity against Pseudomonas aeruginosa 18SH (constitutive beta-lactamase producer). It counts as functional. The essentials: as §1
Test [12] concerns Bacteroides fragilis. Put plainly: In vitro antibacterial activity against bacteroides fragilis S2. It counts as functional. The essentials:
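Anaerobic MIC, run in microtiter plates in Schaedler's broth supplemented with coenzyme I and hemin. Incubated in an oxygen-free hydrogen–carbon dioxide atmosphere.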

The test system of a further test is Serratia marcescens. Put plainly: In vitro antibacterial activity against serratia marcescens SM (constitutive beta-lactamase producer). It counts as functional. In a few lines:
as §1

Another test has as its system Streptococcus pneumoniae. Put plainly: In vitro antibacterial activity against streptococcus pneumoniae 6301. It counts as functional. The essentials: as §2
The subject of test [13] is Clostridioides difficile. In words: In vitro antibacterial activity against Clostridium difficile 651. It counts as functional.
For a further test, the system named is Proteus vulgaris. Put plainly: In vitro antibacterial activity against proteus vulgaris ATCC 6380 (constitutive beta-lactamase producer). It counts as functional. In a few lines: as §5
Another test concerns Klebsiella pneumoniae. Put plainly: In vitro antibacterial activity against klebsiella pneumoniae A. It counts as functional. In a few lines: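 Agar-dilution MIC on Mueller-Hinton agar. Serial 2-fold dilutions were made in water, giving final agar concentrations of 128 to 0.0156 μg/mL. Inoculum was an overnight broth culture diluted 100-fold, applied with a multipoint replicator.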

The test system of another test is Citrobacter freundii. In words: In vitro antibacterial activity against citrobacter freundii BS-16 (constitutive beta-lactamase producer). It counts as functional. In a few lines:
as §1

Test [14] deals with Penicillin-binding protein 1A (Escherichia coli K-12) (UniProt P02918). In words: Concentration inhibiting [14C]- Penicillin G binding to Escherichia coli UB1005 PBP1a (penicillin binding protein) 90 kDa.

Some results are limits rather than exact numbers.

Penicillin-binding protein 1A (Escherichia coli K-12), sequence (P02918 whole entry, looked up): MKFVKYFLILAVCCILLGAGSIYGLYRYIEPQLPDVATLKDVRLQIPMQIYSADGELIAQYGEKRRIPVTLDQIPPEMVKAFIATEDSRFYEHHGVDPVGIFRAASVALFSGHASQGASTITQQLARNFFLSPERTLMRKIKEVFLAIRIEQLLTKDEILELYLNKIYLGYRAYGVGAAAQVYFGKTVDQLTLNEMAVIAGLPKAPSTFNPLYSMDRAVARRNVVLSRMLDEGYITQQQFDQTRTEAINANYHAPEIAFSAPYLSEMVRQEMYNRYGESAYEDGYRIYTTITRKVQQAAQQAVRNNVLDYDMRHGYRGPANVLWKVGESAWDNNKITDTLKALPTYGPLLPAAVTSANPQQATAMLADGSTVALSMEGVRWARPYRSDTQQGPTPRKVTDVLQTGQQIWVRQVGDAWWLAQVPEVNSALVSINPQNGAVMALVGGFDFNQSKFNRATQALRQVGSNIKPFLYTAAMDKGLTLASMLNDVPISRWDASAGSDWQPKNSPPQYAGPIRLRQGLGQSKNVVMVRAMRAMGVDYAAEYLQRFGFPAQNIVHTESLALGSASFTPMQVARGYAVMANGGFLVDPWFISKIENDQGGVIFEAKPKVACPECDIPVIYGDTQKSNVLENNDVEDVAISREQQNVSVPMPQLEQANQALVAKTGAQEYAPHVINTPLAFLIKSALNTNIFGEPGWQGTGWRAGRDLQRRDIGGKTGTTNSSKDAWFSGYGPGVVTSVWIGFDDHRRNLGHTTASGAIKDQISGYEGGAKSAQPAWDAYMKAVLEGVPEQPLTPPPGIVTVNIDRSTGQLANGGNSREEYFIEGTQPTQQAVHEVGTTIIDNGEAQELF

As usually defined, the MIC is the lowest concentration found to suppress growth. Lower therefore signals a more susceptible organism. One may read the IC90 as the point of the concentration-response curve where the effect stands at 90%. A lower IC90 goes with greater potency. With `C[C@@H](O)[C@H]1C(=O)N2C(C(=O)[O-])=C(CO)S[C@H]12.[Na+]`, the MIC was 4 µg/mL against Escherichia coli [1]; 0.25 µg/mL in the test with Staphylococcus aureus [2]; 4 µg/mL in the test with Escherichia coli [3]; 0.125 µg/mL in test [4]; 0.125 µg/mL with Streptococcus pyogenes; 64 µg/mL against Pseudomonas aeruginosa [5]. The MIC in the test with Staphylococcus aureus [6] was greater than 64 µg/mL; against Bacteroides fragilis [7], 64 µg/mL; with Clostridioides difficile [8], 2 µg/mL; in the test on Clostridium perfringens, 0.5 µg/mL; against Proteus mirabilis it was 8 µg/mL; with Pseudomonas aeruginosa [11], 8 µg/mL. Moreover, the concentration for an effect of 90% (IC90) in test [9] is 30 µg/mL; in the test with Escherichia coli [10] it was greater than 100 µg/mL.
For `C[C@@H](O)[C@H]1C(=O)N2C(C(=O)[O-])=C(COC(=O)c3cn(CCF)c4c(F)c(N5CCN(C)CC5)c(F)cc4c3=O)S[C@H]12.[Na+]`, the MIC was less than 0.125 µg/mL against Bacteroides fragilis [12]; 0.5 µg/mL in the test on Escherichia coli [1]; 0.125 µg/mL with Staphylococcus aureus [2]; 0.25 µg/mL in the test with Escherichia coli [3]; 4 µg/mL in test [4]; less than 0.0156 µg/mL in the test on Streptococcus pyogenes. The MIC in the test on Pseudomonas aeruginosa [5] was 16 µg/mL; against Staphylococcus aureus [6] it was 1 µg/mL; against Serratia marcescens it was 0.5 µg/mL; in the test on Streptococcus pneumoniae, less than 0.0156 µg/mL; against Clostridioides difficile [13] it was 0.5 µg/mL; against Clostridioides difficile [8], 1 µg/mL. For the same molecule, the MIC against Proteus vulgaris is 0.25 µg/mL; with Clostridium perfringens it was less than 0.125 µg/mL; against Klebsiella pneumoniae, 0.5 µg/mL; in the test with Proteus mirabilis, 1 µg/mL; against Citrobacter freundii, 0.5 µg/mL. Moreover, the IC90 in test [9] was 10 µg/mL; with Escherichia coli [10] it was greater than 100 µg/mL; in [14], 2 µg/mL.
With `C[C@@H](O)[C@H]1C(=O)N2C(C(=O)[O-])=C(COC(=O)N3CCN(c4cc5c(cc4F)c(=O)c(C(=O)O)cn5C4CC4)CC3)S[C@H]12.[Na+]`, the MIC against Bacteroides fragilis [12] was 16 µg/mL; in the test with Escherichia coli [1], 0.0625 µg/mL; in the test on Staphylococcus aureus [2], 0.125 µg/mL; against Escherichia coli [3], 0.0625 µg/mL; in test [4], 16 µg/mL; in the test with Streptococcus pyogenes it was 0.0313 µg/mL. The MIC with Pseudomonas aeruginosa [5] was determined as 2 µg/mL; in the test with Staphylococcus aureus [6], 4 µg/mL; against Serratia marcescens, 0.25 µg/mL; with Bacteroides fragilis [7] it was 1 µg/mL; against Streptococcus pneumoniae, 0.0313 µg/mL; with Clostridioides difficile [13], 4 µg/mL. Moreover, the MIC is 8 µg/mL with Clostridioides difficile [8]; 0.0625 µg/mL with Proteus vulgaris; 0.25 µg/mL against Clostridium perfringens; 0.25 µg/mL against Klebsiella pneumoniae; 1 µg/mL against Proteus mirabilis; 0.125 µg/mL against Citrobacter freundii. The molecule also came in with a minimal inhibitory concentration (MIC) with Pseudomonas aeruginosa [11] of 1 µg/mL. Further, the concentration for an effect of 90% (IC90) in [9] is 30 µg/mL; in the test on Escherichia coli [10], greater than 100 µg/mL; in [14] it was 2 µg/mL.
